The values below come from article PMC11064185 (ACS Omega, 2024).

Assay [1] addresses Saccharomyces cerevisiae α-glucosidase (Saccharomyces cerevisiae, UniProt P53341). The experiment in a line: α-glucosidase inhibition assay. It is filed as biochemical.
Assay [2] addresses α-glucosidase (Saccharomyces cerevisiae, UniProt P53341). Kind of assay: affinity ultrafiltration UPLC–Q-TOF–MS/MS screening, binding rate. The note with it: peak area reduction in CGB extract after ultrafiltration. In outline: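 95% ethanol reflux extract of whole herb: three 3 h extractions at 1:13 m/v, then concentrated and dried. Extract incubated with yeast α-glucosidase and ultrafiltered on a 10 kDa membrane. Bound ligands released from the retentate with methanol and identified by UPLC-Q-TOF-MS/MS.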

Structures are written as SMILES.

α-glucosidase, sequence (P53341 whole entry): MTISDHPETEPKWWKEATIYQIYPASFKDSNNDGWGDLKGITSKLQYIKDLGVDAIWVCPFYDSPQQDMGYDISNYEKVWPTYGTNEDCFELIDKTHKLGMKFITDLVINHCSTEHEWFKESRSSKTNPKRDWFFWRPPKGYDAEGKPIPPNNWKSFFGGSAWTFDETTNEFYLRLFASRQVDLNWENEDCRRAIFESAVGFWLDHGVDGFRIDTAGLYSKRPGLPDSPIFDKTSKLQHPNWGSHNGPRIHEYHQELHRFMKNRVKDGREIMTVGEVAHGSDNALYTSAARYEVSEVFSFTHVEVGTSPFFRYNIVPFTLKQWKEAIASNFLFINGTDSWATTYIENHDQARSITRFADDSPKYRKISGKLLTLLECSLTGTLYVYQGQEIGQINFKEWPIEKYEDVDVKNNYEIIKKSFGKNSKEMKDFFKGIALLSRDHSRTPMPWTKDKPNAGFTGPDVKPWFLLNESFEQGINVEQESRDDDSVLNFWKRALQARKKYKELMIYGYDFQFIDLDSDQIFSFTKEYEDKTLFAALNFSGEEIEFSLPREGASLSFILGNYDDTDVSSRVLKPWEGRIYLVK
Saccharomyces cerevisiae α-glucosidase, sequence (P53341 whole entry): as above

For `COc1c(-c2ccc(O)c(O)c2)oc2cc(O)cc(O)c2c1=O` [3-O-methylquercetin], inhibition in assay [1] was half-maximal at 436.35 ± 0.01 µM (IC50). In assay [2], the “AD (affinity degree, binding rate to α-glucosidase)” value was 17.2%.
For `O=c1c(O[C@@H]2O[C@H](CO)[C@H](O)[C@H](O)[C@H]2O)c(-c2ccc(O)c(O)c2)oc2cc(O)cc(O)c12` [hyperoside], in that order: 1072.4 ± 0.54 µM and 23.4%.
As for `O=c1c(O)c(-c2ccc(O)c(O)c2)oc2cc(O)cc(O)c12` [quercetin], the “AD (affinity degree, binding rate to α-glucosidase)” value in assay [2] is given as 12.4%.
